From PubChem
Sampled rows, rich in hits. Any-hit rate of the full collection: about 2.5%.
GSTO1 inh: counter-screen for RBBP9 inhibitors: inhibitors of human GSTO1; recombinant GSTO1, activity-based probe fluorescence polarization; inhibition, % at 5.96 µM; actives 1.1% (n = 300,000); P78417;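 active = inhibition above the campaign mean inhibition plus 3 SD, cut at about 35% in these data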
CTSL1 counter: cathepsin L1 inhibition, PFM18AAP counter-screen. inhibition, % at 5.96 µM. recombinant F. hepatica cathepsin L1, Z-Leu-Arg-MCA fluorescence. actives 0.49% (n = 300,000);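 active = inhibition above the mean of all tested compounds plus 3 SD, set per screening campaign, cut at about 17% in these data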
PRMT1 FP inh: inhibitors of human PRMT1; Q99873; recombinant PRMT1, activity-based probe fluorescence polarization; inhibition, % at 2.79 µM; actives 1.3% (n = 370,000);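 active = inhibition above about 21% made by adding two undisclosed values, limit read from the data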
PAD4 FP inh: inhibitors of human PAD4; Q9UM07; recombinant PAD4, RCA probe fluorescence polarization; inhibition, % at 6.36 µM; actives 0.41% (n = 330,000); AID 485272;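 active = percent inhibition above a cutoff equal to the mean of all tested compounds plus 3 SD, cut at about 15% in these data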
TDP2 absorb: blocks human TDP2 phosphodiesterase activity. recombinant TDP2, T5PNP hydrolysis, p-nitrophenol absorbance 415 nm. inhibition, % at 12.8 µM. AID 720702. actives 0.34% (n = 370,000). O95551;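 active = inhibition above the mean of all tested compounds plus 3 SD, set per campaign, cut at about 25% in these data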
Target sequence (O95551 whole entry, looked up): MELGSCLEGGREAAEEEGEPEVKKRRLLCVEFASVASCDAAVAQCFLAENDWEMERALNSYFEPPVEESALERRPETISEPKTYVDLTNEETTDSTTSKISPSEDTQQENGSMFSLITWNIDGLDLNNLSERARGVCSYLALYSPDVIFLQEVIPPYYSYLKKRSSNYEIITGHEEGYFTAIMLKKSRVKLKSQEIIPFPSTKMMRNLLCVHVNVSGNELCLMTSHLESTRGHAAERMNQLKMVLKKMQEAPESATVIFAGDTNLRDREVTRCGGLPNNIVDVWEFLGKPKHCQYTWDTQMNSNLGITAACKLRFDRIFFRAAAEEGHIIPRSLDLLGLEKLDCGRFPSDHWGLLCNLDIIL
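Assay system: recombinant human TDP2 / Reagent: T5PNP substrate at 5 mM, a TopII-DNA adduct mimic / Measured by: epi absorbance from released p-nitrophenol / Evaluation: % inhibition relative to enzyme-containing and enzyme-free wells / Control set: enzyme-free and DMSO wells / Replicates: each compound tested once, singlicate / Schedule: enzyme reaction with compound for 2 h at 37 °C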
Of the large screens only hits and unclear results are named; the others gave an inactive call.

O=C(N/N=C/c1cccs1)c1cncc(Br)c1	none
CCCCOc1ccc(C(=O)NC2CCCCN(Cc3ccc(C)cc3)C2=O)cc1 (stereo unspecified)	none (no result: GSTO1 inh, CTSL1 counter, PAD4 FP inh)
CCOc1cc(N2CCOCC2)c(OCC)cc1NC(=O)COC(=O)c1cc(C)cc(C)c1	CTSL1 counter 50
CC(C)c1ncc(C(O)c2cccc3ccccc23)n1C (stereo unspecified)	GSTO1 inh 36
CSc1sc2ccccc2[n+]1CCCS(=O)(=O)[O-]	PRMT1 FP inh 23
Cc1ccc(N2CCN(c3ccc(NC(=O)CCC(=O)O)cc3)CC2)cc1	none
CN1[C@@H](Cc2ccccc2)COc2cccc(N3CCSCC3)c2S1(=O)=O	none (no result: GSTO1 inh, CTSL1 counter, PAD4 FP inh)
O=C1CSC(=S)N1N=Cc1ccc(Cl)s1	PRMT1 FP inh 25 (no result: GSTO1 inh, CTSL1 counter, PAD4 FP inh)
O=C(CSc1ccc2nnc(-c3ccccn3)n2n1)Nc1ccc(F)cc1	CTSL1 counter 50
CC(C)[C@H](NC(=O)[C@@H]1CSC2c3ccccc3C(=O)N21)C(=O)NCC1CCCO1 (stereo partly specified)	none
CC(=O)c1cc2c(cc1NC(=O)c1ccco1)OCCO2	CTSL1 counter 38
COC(=O)Oc1nsnc1N1CCOCC1	PRMT1 FP inh 81
COc1ccc(-c2ccc(/C=C(\NC(=O)c3ccccc3)C(=O)N3CCOCC3)o2)cc1	CTSL1 counter 78
COc1cc(NC(=O)c2ccccc2)c(C)cc1NC(=O)CSc1nnc(-c2ccccc2F)n1-c1ccc(C)cc1	none (no result: GSTO1 inh, CTSL1 counter, PAD4 FP inh)
CSCCC(NS(=O)(=O)c1ccc2c(c1)c(=O)n(C)c(=O)n2C)C(=O)NC1CCN(Cc2ccccc2)CC1 (stereo unspecified)	CTSL1 counter 40
O=C(Nc1cc2c(cc1Br)OCCO2)c1ccco1	none
O=C(CCN1C(=O)/C(=C/c2ccccc2)SC1=S)N1CCCCCC1	none
O=C(COC(=O)CNC(=O)c1cccc(F)c1)NCCC1=CCCCC1	CTSL1 counter 22
CC[C@]12c3[nH]c4cc(-c5ccco5)ccc4c3CCN1C(=O)[C@@H](CC(=O)NC/C=C(\C)CCC=C(C)C)C[C@@H]2C(=O)N1CCN(C(=O)C2CC2)CC1	PRMT1 FP inh 23 (no result: GSTO1 inh, CTSL1 counter)
CC(NCc1ccco1)C(=O)N1CCOCC1 (stereo unspecified)	none (no result: GSTO1 inh, CTSL1 counter, PAD4 FP inh)
O=C1CSC(=S)N1/N=C/c1ccc(O)c(O)c1O	GSTO1 inh 67 (no result: PRMT1 FP inh, TDP2 absorb)
O=C(O)c1ccc(Cl)c2c1C1C=CCC1C(c1ccccn1)N2 (stereo unspecified)	none (no result: PRMT1 FP inh, TDP2 absorb)
COc1cc(S(=O)(=O)N(Cc2ccc(C)cc2)Cc2ccco2)ccc1-n1cnnn1	none
CCn1c(=O)n(CC(=O)N2CCOCC2)c(=O)c2ccccc21	none (no result: GSTO1 inh, CTSL1 counter, PAD4 FP inh)
CNc1cc(=O)n(C)c(=O)n1-c1ccccc1	CTSL1 counter 31
O=C(NCCN1CCC(Cc2ccccc2)CC1)C1CCCN(S(=O)(=O)c2ccc([N+](=O)[O-])cc2)C1 (stereo unspecified)	none (no result: GSTO1 inh, CTSL1 counter, PAD4 FP inh)
COc1cc(N)c(Cl)cc1C(=O)OCC(=O)NCC1CCCO1 (stereo unspecified)	none (no result: GSTO1 inh, CTSL1 counter)
Cc1ccccc1C(=O)NC(=S)Nc1ccccc1N1CCCC1	none
CCOC(=O)[C@]12CCCC=C1N(Cc1ccc(OC)cc1)C(=O)[C@@H]2CC(=O)NCc1ccc(C)o1	none (no result: GSTO1 inh, CTSL1 counter, PAD4 FP inh)
N#CCCn1cc(/C=C2\NC(=S)N(c3ccccc3)C2=O)c(-c2ccc(F)cc2)n1	none
[N-]=[N+]=CC(=O)CNC(=O)[C@@H](Cc1ccccc1)N1C(=O)c2ccccc2C1=O	CTSL1 counter 43
N#CCCN(C(=O)CSc1ccc2c(c1)OCCO2)c1ccccc1	PRMT1 FP inh 22
CCN(Cc1cn(Cc2ccc(C)cc2)nn1)S(=O)(=O)c1ccccc1Br	none (no result: GSTO1 inh, CTSL1 counter, PAD4 FP inh)
O=C(O)CCn1cc(/C=C2\NC(=S)N(c3ccccc3)C2=O)c(-c2ccc(Br)cc2)n1	CTSL1 counter 19
COc1ccc(-c2n[nH]c(=S)n2-c2cc(OC)ccc2OC)cc1	none
O=C(CSc1nnc(-c2ccncc2)n1Cc1ccco1)c1ccc(Cl)cc1	none
CCN(CC)C(=S)Sc1c(-c2ccccc2)c2cc(Cl)ccc2[nH]c1=O	PRMT1 FP inh 24
Cc1ccc(S(=O)(=O)N(C)CC(=O)Nc2nc3ccccc3s2)cc1	none
COc1ccc(-[n+]2c(C)cc(/C=C3\Sc4ccccc4N3C)cc2C)cc1	PRMT1 FP inh 24
